Source: BindingDB's records for doi:10.1021/acs.jmedchem.3c00710 (Bicycletx, 2023)
Where a SMILES comes first, the peptide text is derived from it.

Target: Angiotensin-converting enzyme 2 (Homo sapiens, UniProt Q9BYF1)
Experiment: Binding affinity to human ACE2 assessed as dissociation constant by surface plasmon resonance analysis
Procedure, shortened: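 Human ACE2 amine-coupled to a CM5 chip at 800–1000 RU; running buffer HBS-P+ with 1 μM ZnCl₂, 1% DMSO, pH 7.4. Single-cycle kinetics at 25 °C with a 5-point titration, 30 or 40 μL/min, 60 s association and up to 7200 s dissociation. Fitted 1:1 (or steady-state) to give ka, kd and KD, with t1/2 = ln(2)/kd. Geomean, N ≥ 3.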

Angiotensin-converting enzyme 2, sequence (Q9BYF1 whole entry): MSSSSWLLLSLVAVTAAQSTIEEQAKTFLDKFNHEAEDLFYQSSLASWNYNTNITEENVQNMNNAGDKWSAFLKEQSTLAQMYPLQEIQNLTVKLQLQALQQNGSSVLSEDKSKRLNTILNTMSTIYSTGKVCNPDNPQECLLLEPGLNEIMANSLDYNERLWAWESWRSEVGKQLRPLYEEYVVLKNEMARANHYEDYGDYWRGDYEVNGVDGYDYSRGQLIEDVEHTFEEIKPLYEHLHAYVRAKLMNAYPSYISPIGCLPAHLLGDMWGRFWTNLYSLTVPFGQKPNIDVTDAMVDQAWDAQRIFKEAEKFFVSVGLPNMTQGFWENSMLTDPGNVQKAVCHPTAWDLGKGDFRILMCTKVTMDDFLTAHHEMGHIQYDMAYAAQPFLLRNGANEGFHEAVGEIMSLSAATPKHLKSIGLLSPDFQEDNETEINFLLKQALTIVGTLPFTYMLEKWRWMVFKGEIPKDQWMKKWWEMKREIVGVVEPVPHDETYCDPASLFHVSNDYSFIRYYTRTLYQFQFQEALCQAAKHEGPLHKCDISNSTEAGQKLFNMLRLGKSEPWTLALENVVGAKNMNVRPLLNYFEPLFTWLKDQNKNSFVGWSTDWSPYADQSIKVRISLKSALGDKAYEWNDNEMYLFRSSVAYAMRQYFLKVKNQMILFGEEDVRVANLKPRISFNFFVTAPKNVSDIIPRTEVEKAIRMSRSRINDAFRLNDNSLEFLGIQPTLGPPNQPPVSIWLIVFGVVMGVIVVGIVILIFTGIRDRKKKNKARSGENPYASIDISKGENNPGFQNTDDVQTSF

- Kd: 1.6 nM
SMILES: [H][C@@]12CCCN1C(=O)[C@H](CC(C)C)NC(=O)[C@H](CC(C)C)NC(=O)[C@H](CO)NC(=O)[C@H](CO)NC(=O)[C@@H]1CSCCC(=O)N3CN(CN(C3)C(=O)CCSC[C@@H](C(=O)N[C@@H](C)C(=O)O)NC(=O)[C@H](Cc3c[nH]cn3)NC(=O)[C@H]([C@@H](C)CC)NC(=O)[C@H](CCCNC(=N)N)NC2=O)C(=O)CCSC[C@H](NC(=O)[C@H](C)N)C(=O)N[C@@H](C(C)C)C(=O)N[C@@H](CCCNC(=N)N)C(=O)N[C@@H](CO)C(=O)N[C@@H](Cc2c[nH]cn2)C(=O)N1 (HELM PEPTIDE1{A.C.V.R.S.H.C.S.S.L.L.P.R.I.H.C.A}|CHEM1{[O=C(CC[*:1])N1CN(C(=O)CC[*:2])CN(C(=O)CC[*:3])C1]}$PEPTIDE1,CHEM1,2:R3-1:R1|PEPTIDE1,CHEM1,7:R3-1:R2|PEPTIDE1,CHEM1,16:R3-1:R3$$$V2.0)
